{"data": "Results pooled from the literature", "note": "Compare with care: the assays were run in different laboratories."}
{"SMILES": "CC(C)(C)c1ccc(O)c(CN(Cc2cc(C(C)(C)C)ccc2O)C2CCC(NC(N)=O)CC2)c1 (stereo not drawn)", "test system": "male C57BL/6 mouse, brain", "conditions": "oral, 10 mg/kg, single dose", "Cmax": "550 ng/g"}
{"SMILES": "COc1ccc([C@@]23Oc4cc(OC)cc(OC)c4[C@]2(O)[C@H](O)[C@H](C(=O)N(C)C)[C@H]3c2ccccc2)cc1", "test system": "mouse, plasma", "conditions": "intravenous, 5 mg/kg", "Cmax": "~11 µM"}
{"SMILES": "COc1cc2c(Nc3ccc(Cl)c(Cl)c3F)ncnc2cc1OC[C@@H]1C[C@@H]2CN(C)C[C@@H]2C1", "test system": "FVB mouse, brain", "conditions": "oral, 70 mg/kg, single dose", "Cmax": "7570 ng/g"}
{"SMILES": "CS(=O)(=O)CCNCc1ccc(-c2ccc3ncnc(Nc4ccc(OCc5cccc(F)c5)c(Cl)c4)c3c2)o1", "test system": "nude mouse, plasma", "conditions": "oral, 200 mg/kg, single dose", "Cmax": "16600 ng/mL"}
{"SMILES": "COc1nc(-c2cc(C)c(N[C@@H](C)c3ccc(F)cc3)nn2)ccc1-n1cnc(C)c1", "test system": "male CD-1 mouse, plasma", "conditions": "intravenous, 1 mg/kg, single dose", "Cmax": "768 ng/mL"}
{"SMILES": "C=CC(=O)N1CC2CC(n3nc(-c4ccc(C(=O)Nc5ccccn5)cc4)c4c(N)ncnc43)CC2C1 (stereo not drawn)", "test system": "SCID mouse, plasma", "conditions": "oral, 3 mg/kg", "Cmax": "703 ng/mL"}
{"SMILES": "COc1cc(OC)c2nccc(N3CCc4c(cc(Cn5ccnc5)cc4-c4cn(C)nc4C(F)(F)F)C3=O)c2c1", "test system": "male CD-1 mouse, plasma", "conditions": "oral, 50 mg/kg", "Cmax": "19700 ng/mL"}
{"SMILES": "O=C(CCCCCC(=O)NN=Cc1ccc(-c2ccccc2)cc1)NO", "test system": "C57BL/6 mouse, brain", "conditions": "intraperitoneal, 25 mg/kg, single dose", "Cmax": "0.06 µM"}
{"SMILES": "Cc1c2c(n(-c3ccc(Cl)cc3Cl)c1-c1ccc(OS(=O)(=O)CCC(F)(F)F)cc1)CCN(N1CCCCC1)C2=O", "test system": "mouse, plasma", "conditions": "oral, 6 µmol/kg, single dose", "Cmax": "0.48 µM"}
{"SMILES": "CCc1cc(OC)c2nccc(N3CCc4c(cc(Cn5ccnc5)cc4-c4cn(C)nc4C(F)(F)F)C3=O)c2c1", "test system": "male CD-1 mouse, plasma", "conditions": "oral, 50 mg/kg", "Cmax": "29000 ng/mL"}
{"SMILES": "CSc1cc(Oc2ccnc3[nH]c(=O)cnc23)ccc1NC(=O)Nc1cc(C(C)(C)C)nn1-c1ccccc1", "test system": "BALB/c mouse, plasma", "conditions": "oral, 10 mg/kg", "Cmax": "54.2 µM"}
{"SMILES": "Cc1cc(Nc2ccc(S(F)(F)(F)(F)F)cc2)n2ncnc2n1", "test system": "male Swiss mouse, plasma", "conditions": "oral, 100 mg/kg, single dose", "Cmax": "59 µM"}
{"SMILES": "COC(=O)CN(CCCc1ccccc1)CC(=O)N[C@@H](Cc1c[nH]cn1)c1nc(C)no1", "test system": "male C57BL/6 mouse, plasma", "conditions": "intraperitoneal, 30 mg/kg", "Cmax": "1000 ng/mL"}
{"SMILES": "Cc1ccc(NC(=O)c2ccc(CN3CCN(C)CC3)cc2)cc1Nc1nccc(-c2cncc(-c3oncc3C)c2)n1", "test system": "male C57BL/6 mouse, brain", "conditions": "oral, 100 mg/kg/day", "Cmax": "98.1 ng/mL"}
{"SMILES": "OC[C@H]1O[C@@H](c2ccc(Cl)c(Cc3ccc(O[C@H]4CCOC4)cc3)c2)[C@H](O)[C@@H](O)[C@@H]1O", "test system": "CD-1 mouse, plasma", "conditions": "intravenous, 5 mg/kg", "Cmax": "4920 ng/mL"}
{"SMILES": "CN1CCC[C@H](CN2c3ccccc3Sc3ccccc32)C1.Cl", "test system": "mouse, plasma", "conditions": "intraperitoneal, 32 mg/kg, single dose", "Cmax": "1560 ng/mL"}
{"SMILES": "Cc1nc2ccc(F)cc2n1-c1nc(N)c(F)c(Nc2ccc(C(F)(F)F)cc2)n1", "test system": "nude mouse, plasma", "conditions": "oral, 10 mg/kg", "Cmax": "1160 ng/mL"}
{"SMILES": "CC(=O)O[C@H]1C(=O)[C@@]2(C)[C@H]([C@H](OC(=O)c3ccccc3)[C@]3(O)C[C@H](OC(=O)[C@H](O)[C@@H](NC(=O)c4ccccc4)c4ccccc4)C(C)=C1C3(C)C)[C@]1(OC(C)=O)CO[C@@H]1C[C@@H]2O", "test system": "SCID mouse, plasma", "conditions": "intraperitoneal, 10 mg/kg, single dose", "Cmax": "2100 ng/mL"}
